From ChEMBL document CHEMBL4184236, “Design, synthesis and biological evaluation of matrine derivatives as potential anticancer agents” (Bioorg Med Chem Lett, 2018)

Key:
A549 = test: Anticancer activity against human A549 cells assessed as reduction in cell viability incubated for 48 hrs MTT assay; assay type: functional, cell-based; details: A549, 48 h
Procedure, shortened: (§1)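 MTT assay on human hepatocarcinoma SMMC-7721, lung carcinoma A549 and nasopharyngeal carcinoma CNE2 cells, with matrine as comparator and cisplatin as positive control. IC50 is the concentration that lowers optical density of treated cells by 50% versus untreated cells, given as the mean ± SD of three experiments.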

SMMC-7721 [1] = test: Induction of apoptosis in human SMMC7721 cells assessed as viable cells level at 50 uM incubated for 24 hrs by Annexin V-FITC/PI dual staining based flow cytometry (reference value: 96.2%); assay type: functional
Procedure, shortened: (§2)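 CNE2 and SMMC-7721 cells were treated for 24 h at 0, 5, 10 or 30 µM, or at 0, 10, 20 or 50 µM depending on compound. Cells were stained with Annexin V-FITC/propidium iodide and quantified by flow cytometry. Apoptotic cells were counted as AV+/PI− (lower right) plus AV+/PI+ (upper right) quadrants.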

CNE-2 [2] = test: Induction of apoptosis in human CNE2 cells assessed as late apoptotic cells level at 50 uM incubated for 24 hrs by Annexin V-FITC/PI dual staining based flow cytometry (reference value: 1.37%); assay type: functional; procedure, shortened: as §2
SMMC-7721 [3] = test: Induction of apoptosis in human SMMC7721 cells assessed as early apoptotic cells level at 50 uM incubated for 24 hrs by Annexin V-FITC/PI dual staining based flow cytometry (reference value: 1%); assay type: functional; procedure, shortened: as §2
SMMC-7721 [4] = test: Induction of apoptosis in human SMMC7721 cells assessed as early apoptotic cells level at 20 uM incubated for 24 hrs by Annexin V-FITC/PI dual staining based flow cytometry (reference value: 1%); assay type: functional; procedure, shortened: as §2
SMMC-7721 [5] = test: Induction of apoptosis in human SMMC7721 cells assessed as late apoptotic cells level at 10 uM incubated for 24 hrs by Annexin V-FITC/PI dual staining based flow cytometry (reference value: 1.6%); assay type: functional; procedure, shortened: as §2
CNE-2 [6] = test: Induction of apoptosis in human CNE2 cells assessed as early apoptotic cells level at 20 uM incubated for 24 hrs by Annexin V-FITC/PI dual staining based flow cytometry (reference value: 3.56%); assay type: functional; procedure, shortened: as §2
SMMC-7721 [7] = test: Induction of apoptosis in human SMMC7721 cells assessed as late apoptotic cells level at 50 uM incubated for 24 hrs by Annexin V-FITC/PI dual staining based flow cytometry (reference value: 1.6%); assay type: functional; procedure, shortened: as §2
CNE-2 [8] = test: Induction of apoptosis in human CNE2 cells assessed as late apoptotic cells level at 20 uM incubated for 24 hrs by Annexin V-FITC/PI dual staining based flow cytometry (reference value: 1.37%); assay type: functional; procedure, shortened: as §2
CNE-2 [9] = test: Induction of apoptosis in human CNE2 cells assessed as early apoptotic cells level at 50 uM incubated for 24 hrs by Annexin V-FITC/PI dual staining based flow cytometry (reference value: 3.56%); assay type: functional; procedure, shortened: as §2
CNE-2 [10] = test: Induction of apoptosis in human CNE2 cells assessed as necrotic cells level at 50 uM incubated for 24 hrs by Annexin V-FITC/PI dual staining based flow cytometry (reference value: 3.43%); assay type: functional; procedure, shortened: as §2
CNE-2 [11] = test: Anticancer activity against human CNE2 cells assessed as reduction in cell viability incubated for 48 hrs MTT assay; assay type: functional, cell-based; details: CNE-2, 48 h; procedure, shortened: as §1
CNE-2 [12] = test: Induction of apoptosis in human CNE2 cells incubated for 24 hrs by Annexin V-FITC/PI dual staining based flow cytometry; assay type: functional, cell-based; procedure, shortened: as §2
SMMC-7721 [13] = test: Induction of apoptosis in human SMMC7721 cells assessed as necrotic cells level at 10 uM incubated for 24 hrs by Annexin V-FITC/PI dual staining based flow cytometry (reference value: 1.18%); assay type: functional; procedure, shortened: as §2
SMMC-7721 [14] = test: Induction of apoptosis in human SMMC7721 cells assessed as necrotic cells level at 20 uM incubated for 24 hrs by Annexin V-FITC/PI dual staining based flow cytometry (reference value: 1.18%); assay type: functional; procedure, shortened: as §2
CNE-2 [15] = test: Induction of apoptosis in human CNE2 cells assessed as viable cells level at 50 uM incubated for 24 hrs by Annexin V-FITC/PI dual staining based flow cytometry (reference value: 91.6%); assay type: functional; procedure, shortened: as §2
SMMC-7721 [16] = test: Induction of apoptosis in human SMMC7721 cells assessed as viable cells level at 10 uM incubated for 24 hrs by Annexin V-FITC/PI dual staining based flow cytometry (reference value: 96.2%); assay type: functional; procedure, shortened: as §2
SMMC-7721 [17] = test: Induction of apoptosis in human SMMC7721 cells assessed as late apoptotic cells level at 20 uM incubated for 24 hrs by Annexin V-FITC/PI dual staining based flow cytometry (reference value: 1.6%); assay type: functional; procedure, shortened: as §2
CNE-2 [18] = test: Induction of apoptosis in human CNE2 cells assessed as necrotic cells level at 20 uM incubated for 24 hrs by Annexin V-FITC/PI dual staining based flow cytometry (reference value: 3.43%); assay type: functional; procedure, shortened: as §2
SMMC-7721 [19] = test: Induction of apoptosis in human SMMC7721 cells incubated for 24 hrs by Annexin V-FITC/PI dual staining based flow cytometry; assay type: functional, cell-based; procedure, shortened: as §2
SMMC-7721 [20] = test: Anticancer activity against human SMMC7721 cells assessed as reduction in cell viability incubated for 48 hrs MTT assay; assay type: functional, cell-based; details: SMMC-7721, 48 h; procedure, shortened: as §1
CNE-2 [21] = test: Induction of apoptosis in human CNE2 cells assessed as viable cells level at 20 uM incubated for 24 hrs by Annexin V-FITC/PI dual staining based flow cytometry (reference value: 91.6%); assay type: functional; procedure, shortened: as §2
SMMC-7721 [22] = test: Induction of apoptosis in human SMMC7721 cells assessed as early apoptotic cells level at 10 uM incubated for 24 hrs by Annexin V-FITC/PI dual staining based flow cytometry (reference value: 1%); assay type: functional; procedure, shortened: as §2
SMMC-7721 [23] = test: Induction of apoptosis in human SMMC7721 cells assessed as necrotic cells level at 50 uM incubated for 24 hrs by Annexin V-FITC/PI dual staining based flow cytometry (reference value: 1.18%); assay type: functional; procedure, shortened: as §2
SMMC-7721 [24] = test: Induction of apoptosis in human SMMC7721 cells assessed as viable cells level at 20 uM incubated for 24 hrs by Annexin V-FITC/PI dual staining based flow cytometry (reference value: 96.2%); assay type: functional; procedure, shortened: as §2

## COc1ccc2c(c1)c(/C=C1\CC[C@@H]3[C@H]4CCCN5CCC[C@@H](CN3C1=O)[C@@H]45)cn2Cc1cccc(Cl)c1
A549
  IC50: 4.96 µM
SMMC-7721 [1]
  Activity: 2.15%
CNE-2 [2]
  Activity: 28.3%
SMMC-7721 [3]
  Activity: 15.5%
SMMC-7721 [4]
  Activity: 40.6%
SMMC-7721 [5]
  Activity: 3.4%
CNE-2 [6]
  Activity: 29.9%
SMMC-7721 [7]
  Activity: 79.5%
CNE-2 [8]
  Activity: 8.7%
CNE-2 [9]
  Activity: 45.9%
CNE-2 [10]
  Activity: 4.62%
CNE-2 [11]
  IC50: 3.42 µM
CNE-2 [12]
  Activity: Dose-dependent effect
SMMC-7721 [13]
  Activity: 0.69%
SMMC-7721 [14]
  Activity: 2.53%
CNE-2 [15]
  Activity: 21.2%
SMMC-7721 [16]
  Activity: 60.3%
SMMC-7721 [17]
  Activity: 18.2%
CNE-2 [18]
  Activity: 2.7%
SMMC-7721 [19]
  Activity: Dose-dependent effect
SMMC-7721 [20]
  IC50: 3.95 µM
CNE-2 [21]
  Activity: 58.7%
SMMC-7721 [22]
  Activity: 35.6%
SMMC-7721 [23]
  Activity: 2.91%
SMMC-7721 [24]
  Activity: 38.6%

## Cc1cc(C)cc(Cn2cccc2/C=C2\CC[C@@H]3[C@H]4CCCN5CCC[C@@H](CN3C2=O)[C@@H]45)c1
A549
  IC50: > 50 µM
CNE-2 [11]
  IC50: 32.1 µM
SMMC-7721 [20]
  IC50: 49.4 µM

## Cc1ccccc1Cn1cc(/C=C2\CC[C@@H]3[C@H]4CCCN5CCC[C@@H](CN3C2=O)[C@@H]45)c2ccccc21
A549
  IC50: 12.1 µM
CNE-2 [11]
  IC50: 10.8 µM
SMMC-7721 [20]
  IC50: 12 µM

## O=C1/C(=C/c2cn(Cc3ccc(Cl)cc3)c3ccccc23)CC[C@@H]2[C@H]3CCCN4CCC[C@@H](CN12)[C@@H]34
A549
  IC50: 12.1 µM
CNE-2 [11]
  IC50: 11 µM
SMMC-7721 [20]
  IC50: 11.2 µM

## O=C1/C(=C/c2cccn2Cc2cccc(Br)c2)CC[C@@H]2[C@H]3CCCN4CCC[C@@H](CN12)[C@@H]34
A549
  IC50: 13.8 µM
CNE-2 [11]
  IC50: 15 µM
SMMC-7721 [20]
  IC50: 16.2 µM

## O=C1/C(=C/c2cn(Cc3ccc(OCc4ccccc4)cc3)c3ccccc23)CC[C@@H]2[C@H]3CCCN4CCC[C@@H](CN12)[C@@H]34
A549
  IC50: 12.6 µM
CNE-2 [11]
  IC50: 11.7 µM
SMMC-7721 [20]
  IC50: 9.76 µM

## CC(C)(C)c1ccc(Cn2ccc3cc(/C=C4\CC[C@@H]5[C@H]6CCCN7CCC[C@@H](CN5C4=O)[C@@H]67)ccc32)cc1
A549
  IC50: 10.9 µM
CNE-2 [11]
  IC50: 8.99 µM
SMMC-7721 [20]
  IC50: 10.7 µM

## O=C1/C(=C/c2cccn2Cc2cccc(Cl)c2)CC[C@@H]2[C@H]3CCCN4CCC[C@@H](CN12)[C@@H]34
A549
  IC50: 22.3 µM
CNE-2 [11]
  IC50: 16.3 µM
SMMC-7721 [20]
  IC50: 20.9 µM

## O=C1/C(=C/c2cn(Cc3cccc(Cl)c3)c3ccccc23)CC[C@@H]2[C@H]3CCCN4CCC[C@@H](CN12)[C@@H]34
A549
  IC50: 7.53 µM
CNE-2 [11]
  IC50: 6.36 µM
SMMC-7721 [20]
  IC50: 7.58 µM

## CC(C)(C)c1cc(Cn2cccc2/C=C2\CC[C@@H]3[C@H]4CCCN5CCC[C@@H](CN3C2=O)[C@@H]45)cc(C(C)(C)C)c1
A549
  IC50: > 40 µM
CNE-2 [11]
  IC50: > 40 µM
SMMC-7721 [20]
  IC50: > 40 µM

## COc1cccc(Cn2cccc2/C=C2\CC[C@@H]3[C@H]4CCCN5CCC[C@@H](CN3C2=O)[C@@H]45)c1
A549
  IC50: 29.8 µM
CNE-2 [11]
  IC50: 7.05 µM
SMMC-7721 [20]
  IC50: 13.4 µM

## O=C1/C(=C/c2cccc3c2ccn3Cc2cccc(Cl)c2)CC[C@@H]2[C@H]3CCCN4CCC[C@@H](CN12)[C@@H]34
A549
  IC50: 7.07 µM
CNE-2 [11]
  IC50: 6.64 µM
SMMC-7721 [20]
  IC50: 6.83 µM

## O=C1/C(=C/c2cccn2Cc2ccc(F)cc2)CC[C@@H]2[C@H]3CCCN4CCC[C@@H](CN12)[C@@H]34
A549
  IC50: 31.6 µM
CNE-2 [11]
  IC50: 26.4 µM
SMMC-7721 [20]
  IC50: 34 µM
